Published values collected from several papers.
Lines come from different studies, so protocols differ.
KIT: Mast/stem cell growth factor receptor Kit (KIT, Homo sapiens, UniProt P10721)
KIT D816V: Mast/stem cell growth factor receptor Kit (KIT, Homo sapiens, UniProt P10721, D816V)
KIT L576P: Mast/stem cell growth factor receptor Kit (KIT, Homo sapiens, UniProt P10721, L576P)
KIT A829P: Mast/stem cell growth factor receptor Kit (KIT, Homo sapiens, UniProt P10721, A829P)
KIT T670I/V559D: Mast/stem cell growth factor receptor Kit (KIT, Homo sapiens, UniProt P10721, T670I/V559D)
KIT V559D: Mast/stem cell growth factor receptor Kit (KIT, Homo sapiens, UniProt P10721, V559D)
KIT autoinhibited: Mast/stem cell growth factor receptor Kit, autoinhibited (KIT, Homo sapiens, UniProt P10721)

SMILES	target	test	setting	remaining binding [%]
C[C@@H](c1ccc(-n2cnc3c(N)ncnc32)cc1)N1CCc2nn(C)c(Cc3ccccc3)c2C1=O	KIT	binding, competition with immobilised ligand	0.1 µM	38
COc1cccc(CNC(=O)c2nc3scc(COCc4ccc(C(=O)O)cc4)c3c(=O)[nH]2)c1	KIT D816V	cell-free assay, competition with immobilised ligand	1 µM	100
CNC(=O)[C@@H]1CC[C@@H](n2c(-c3ccc4cnccc4c3)nc3ccc(C(=O)NCc4cccc(C(N)=O)c4)cc32)C1	KIT D816V	binding, competition with immobilised ligand	1 µM	99
O=C(NCCCN1CCOCC1)c1ccc(Nc2nccc(-c3cc4ccccc4s3)n2)cc1	KIT L576P	binding, competition with immobilised ligand	1 µM	8.7
NS(=O)(=O)c1cc(NC(=O)Cc2ccccc2)ccc1Oc1cccc(Cl)c1	KIT	cell-free assay, competition with immobilised ligand	1 µM	89
COc1ccnn2ncc(-c3ccnc(N(C)C)n3)c12	KIT A829P	binding	1 µM	85
O=C(c1ccc(Nc2nccc(-c3cc4ccccc4s3)n2)cc1)N1CCC(N2CCCC2)CC1	KIT T670I/V559D	binding, competition with immobilised ligand	1 µM	24
O=C(NCC1CCOCC1)c1n[nH]cc1NC(=O)c1c(F)cccc1F	KIT T670I/V559D	binding, competition with immobilised ligand	1 µM	100
CC1CCCN1c1nccc(-c2cnn3ncccc23)n1 (stereo not drawn)	KIT A829P	binding	1 µM	89
COc1cnc(Nc2cccc(S(N)(=O)=O)c2)nc1N1CCN(c2ccccc2)CC1	KIT D816V	binding, competition with immobilised ligand	1 µM	92
c1cnn2ncc(-c3ccnc(N4CCC45COC5)n3)c2c1	KIT D816V	binding	1 µM	93
CNC(=O)Nc1ccc2c(c1)[C@@]1(CC2)OC(=O)N(CC(=O)N(Cc2ccc(F)cc2)[C@@H](C)C(F)(F)F)C1=O	KIT V559D	cell-free assay, competition with immobilised ligand	1 µM	100
O=C(NCCCN1CCOCC1)c1ccc(Nc2ncc(Cl)c(-c3ccc(Cl)s3)n2)cc1	KIT L576P	binding, competition with immobilised ligand	1 µM	2.8
COc1ccc2c(O[C@@H]3C[C@H]4C(=O)N[C@]5(C(=O)O)CC5/C=C\CCCCC[C@H](NC(=O)OC5CCCC5)C(=O)N4C3)cc(-c3csc(NC(=O)C(C)C)n3)nc2c1C (stereo partly drawn)	KIT	cell-free assay, competition with immobilised ligand	1 µM	100
N[C@H]1CCN(c2nccc(-c3cnn4ncccc34)n2)C1	KIT L576P	binding	1 µM	86
C[C@@H]1CN(c2cc(-c3n[nH]c4ccc(OC5(C)CC5)cc34)ncn2)C[C@H](C)O1	KIT V559D	cell-free assay, competition with immobilised ligand	0.1 µM	100
C[C@@H]1CCN(c2nccc(-c3cnn4ncccc34)n2)C1	KIT L576P	binding	1 µM	100
O=C(NS(=O)(=O)c1ccc(NCC2CCOCC2)c([N+](=O)[O-])c1)c1ccc(N2CCN(Cc3ccc(C(F)(F)F)cc3-c3ccc(Cl)cc3)CC2)cc1Oc1cnc2[nH]ccc2c1	KIT autoinhibited	cell-free assay, competition with immobilised ligand	1 µM	100
c1cncc(-c2cccc(Nc3nccc(NC4CCCCC4)n3)c2)c1	KIT autoinhibited	binding, competition with immobilised ligand	10 µM	43
CN(C)c1ncc(F)c(-c2cnn3ncccc23)n1	KIT D816V	binding	1 µM	91
C[C@@]1(Cc2ccc(C#N)cc2)C(=O)N(c2cc(Cl)cc(Cl)c2)c2ncc(C(=O)NC3(c4nc(C5CCC5)no4)CC3)n21	KIT D816V	cell-free assay, competition with immobilised ligand	1 µM	100
